Laboratory results from ChEMBL document CHEMBL4406880, “Design, synthesis, and bioactivity of dihydropyrimidine derivatives as kinesin spindle protein inhibitors” (Bioorg Med Chem, 2019).

What was measured:
Type in all cases: functional
K562 = assay: Growth inhibition of human K562 cells assessed as cell viability at 0.1 uM incubated for 48 hrs by sulforhodamine B assay; conditions: K562, 48 h, read-out: Activity
TK-10 = assay: Growth inhibition of human TK10 cells assessed as cell viability at 1 uM incubated for 48 hrs by sulforhodamine B assay; conditions: TK-10, 48 h, read-out: Activity
HCT-116 [1] = assay: Growth inhibition of human HCT116 cells assessed as cell viability at 0.001 uM incubated for 48 hrs by sulforhodamine B assay relative to control; conditions: HCT-116, 48 h, read-out: Activity
M14 = assay: Growth inhibition of human M14 cells assessed as cell viability at 100 uM incubated for 48 hrs by sulforhodamine B assay; conditions: M14, 48 h, read-out: Activity
NCI/ADR-RES [2] = assay: Growth inhibition of human NCI/ADR-RES cells assessed as cell viability at 1 uM incubated for 48 hrs by sulforhodamine B assay; conditions: read-out: Activity
PC-3 = assay: Growth inhibition of human PC3 cells incubated for 48 hrs by sulforhodamine B assay; conditions: PC-3, 48 h
Summary of the method: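 NCI-60 five-dose SRB assay. Cells were exposed for 48 h to tenfold dilutions of 0.01, 0.1, 1, 10 and 100 µM, in RPMI 1640 with 5% FBS. Plates fixed with TCA at the time of drug addition served as the time-zero reference. GI50 is the concentration giving a 50% reduction in net growth. TGI is total growth inhibition. LC50 is a net 50% loss of the initial cells.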

OVCAR-4 = assay: Growth inhibition of human OVCAR4 cells assessed as cell viability at 0.001 uM incubated for 48 hrs by sulforhodamine B assay relative to control; conditions: OVCAR-4, 48 h, read-out: Activity
SR = assay: Growth inhibition of human SR cells assessed as cell viability at 0.1 uM incubated for 48 hrs by sulforhodamine B assay; conditions: read-out: Activity
LOX IMVI [3] = assay: Growth inhibition of human LOXIMVI cells assessed as cell viability at 1 uM incubated for 48 hrs by sulforhodamine B assay; conditions: read-out: Activity
NCI-H322M = assay: Growth inhibition of human NCI-H322M cells assessed as cell viability at 1 uM incubated for 48 hrs by sulforhodamine B assay; conditions: read-out: Activity
SF-539 = assay: Growth inhibition of human SF539 cells assessed as cell viability at 1 uM incubated for 48 hrs by sulforhodamine B assay; conditions: SF-539, 48 h, read-out: Activity
HCT-116 [4] = assay: Growth inhibition of human HCT116 cells incubated for 48 hrs by sulforhodamine B assay; conditions: HCT-116, 48 h
Summary of the method: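 NCI-60 five-dose mode: five tenfold dilutions (0.01, 0.1, 1, 10, 100 µM) are applied for 48 h to cells in RPMI 1640 with 5% FBS at 37 °C. Endpoint is TCA fixation with sulforhodamine B read at 515 nm. % growth comes from the 0 h and control absorbances. GI50 is the concentration giving a 50% reduction in net cell growth.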

HCT-15 = assay: Growth inhibition of human HCT15 cells assessed as cell viability at 1 uM incubated for 48 hrs by sulforhodamine B assay; conditions: HCT-15, 48 h, read-out: Activity
EKVX = assay: Growth inhibition of human EKVX cells assessed as cell viability at 0.001 uM incubated for 48 hrs by sulforhodamine B assay relative to control; conditions: read-out: Activity
NCI/ADR-RES [5] = assay: Growth inhibition of human NCI/ADR-RES cells assessed as cell viability at 0.1 uM incubated for 48 hrs by sulforhodamine B assay; conditions: read-out: Activity
CAKI-1 = assay: Growth inhibition of human Caki1 cells assessed as cell viability at 0.001 uM incubated for 48 hrs by sulforhodamine B assay relative to control; conditions: CAKI-1, 48 h, read-out: Activity
NCI-H460 = assay: Growth inhibition of human NCI-H460 cells assessed as cell viability at 1 uM incubated for 48 hrs by sulforhodamine B assay; conditions: NCI-H460, 48 h, read-out: Activity
LOX IMVI [6] = assay: Growth inhibition of human LOXIMVI cells assessed as cell viability at 100 uM incubated for 48 hrs by sulforhodamine B assay; conditions: read-out: Activity
T47D = assay: Growth inhibition of human T47D cells assessed as cell viability at 0.1 uM incubated for 48 hrs by sulforhodamine B assay; conditions: read-out: Activity
HOP-62 = assay: Growth inhibition of human HOP62 cells assessed as cell viability at 1 uM incubated for 48 hrs by sulforhodamine B assay; conditions: HOP-62, 48 h, read-out: Activity
SW-620 = assay: Growth inhibition of human SW620 cells assessed as cell viability at 1 uM incubated for 48 hrs by sulforhodamine B assay; conditions: SW-620, 48 h, read-out: Activity
HL-60(TB) = assay: Growth inhibition of human HL-60(TB) cells assessed as cell viability at 0.1 uM incubated for 48 hrs by sulforhodamine B assay; conditions: HL-60, 48 h, read-out: Activity
Summary of the method: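 NCI-60 five-dose assay, SRB end-point, same culture conditions. Compound is tested at tenfold dilutions of 0.01, 0.1, 1, 10 and 100 µM for 48 h at 37 °C, with DMSO/PBS vehicle controls. Percentage growth at each concentration is taken against untreated cells and a time-zero plate. GI50 is 50% net growth decrease, TGI is total growth inhibition, and LC50 is 50% loss of initial cells.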

BT-549 = assay: Growth inhibition of human BT549 cells assessed as cell viability at 1 uM incubated for 48 hrs by sulforhodamine B assay; conditions: BT-549, 48 h, read-out: Activity
LOX IMVI [7] = assay: Growth inhibition of human LOXIMVI cells assessed as cell viability at 0.001 uM incubated for 48 hrs by sulforhodamine B assay relative to control; conditions: read-out: Activity
HCC 2998 = assay: Growth inhibition of human HCC2998 cells assessed as cell viability at 1 uM incubated for 48 hrs by sulforhodamine B assay; conditions: HCC 2998, 48 h, read-out: Activity
MDA-MB-435 = assay: Growth inhibition of human MDA-MB-435 cells incubated for 48 hrs by sulforhodamine B assay; conditions: MDA-MB-435, 48 h
Summary of the method: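 NCI-60 five-dose SRB assay in RPMI 1640 with 5% FBS, 37 °C, 5% CO2. Compound given at five tenfold dilutions, 0.01–100 µM, for 48 h. Adherent cells fixed with TCA, suspension cells with 16% final TCA. Bound SRB read at 515 nm and growth calculated against time-zero and untreated controls. GI50 taken from dose–response curves as the concentration giving a 50% decrease in net cell growth.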

`CC1=C(C(=O)OCc2ccccc2)C(c2ccc3c(c2)OCO3)n2c(nc3ccccc32)N1` (racemic) gave a viability at 0.1 µM (K562) of 82%, a viability at 1 µM (TK-10) of 71% and a viability at 0.001 µM (HCT-116 [1]) of 96%. The viability at 100 µM (M14) was 24%, the viability at 1 µM (NCI/ADR-RES [2]) was 17% and the GI50 (PC-3; read-out: GI50) was 550 nM. For the same compound, the CC50 (PC-3; read-out: LC50 (the source's name)) was over 100000 nM, the TGI (PC-3; read-out: TGI) was over 100000 nM and the GI50 (PC-3; read-out: pGI50 (converted)) was 550 nM. For the same compound, the CC50 (PC-3; read-out: pLC50 (the source's name) (converted)) was over 100000 nM, the TGI (PC-3; read-out: pTGI) was over 100000 nM and the viability at 0.001 µM (OVCAR-4) was 82%. It also gave a viability at 0.1 µM (SR) of 75%, a viability at 1 µM (LOX IMVI [3]) of 35% and a viability at 1 µM (NCI-H322M) of 48%. It also gave a viability at 1 µM (SF-539) of 13%, a GI50 (HCT-116 [4]; read-out: GI50) of 470 nM and an LC50 (HCT-116 [4]; read-out: LC50) of over 100000 nM. The TGI (HCT-116 [4]; read-out: TGI) was over 100000 nM, the GI50 (HCT-116 [4]; read-out: pGI50 (converted)) was 479 nM and the LC50 (HCT-116 [4]; read-out: pLC50 (converted)) was over 100000 nM. The TGI (HCT-116 [4]; read-out: pTGI) was over 100000 nM, the viability at 1 µM (HCT-15) was 25% and the viability at 0.001 µM (EKVX) was 91%. For the same compound, the viability at 0.1 µM (NCI/ADR-RES [5]) was 86%, the viability at 0.001 µM (CAKI-1) was 83% and the viability at 1 µM (NCI-H460) was 10%. For the same compound, the viability at 100 µM (LOX IMVI [6]) was 32%, the viability at 0.1 µM (T47D) was 93% and the viability at 1 µM (HOP-62) was 44%. The viability at 1 µM (SW-620) was 23%, the viability at 0.1 µM (HL-60(TB)) was 97% and the viability at 1 µM (BT-549) was 49%. For the same compound, the viability at 0.001 µM (LOX IMVI [7]) was 93%, the viability at 1 µM (HCC 2998) was 59% and the GI50 (MDA-MB-435; read-out: GI50) was 80 nM. The LC50 (MDA-MB-435; read-out: LC50) was over 100000 nM, the TGI (MDA-MB-435; read-out: TGI) was 350 nM and the GI50 (MDA-MB-435; read-out: pGI50 (converted)) was 85.1 nM. The LC50 (MDA-MB-435; read-out: pLC50 (converted)) was over 100000 nM and the TGI (MDA-MB-435; read-out: pTGI (converted)) was 347 nM.
